From publication PMC9674229 (Proceedings of the National Academy of Sciences of the …, 2022)

Tests used:
[1] = tested on: SNI mice (mechanical allodynia); assay: mechanical withdrawal threshold; format: in vivo, mouse; conditions: intrathecal coadministration of BIBO 3304 10.0 µg with [Leu^31, Pro^34]-NPY 10.0 µg; n = 4 to 11 mice/group
[2] = tested on: SNI mice (cold allodynia); assay: cold withdrawal duration; format: in vivo, mouse; conditions: intrathecal coadministration of BIBO 3304 10.0 µg with [Leu^31, Pro^34]-NPY 10.0 µg; n = 4 to 11 mice/group
[3] = tested on: light touch-evoked pERK in ipsilateral dorsal horn neurons; assay: light touch-evoked pERK immunoreactivity in dorsal horn, SNI, intrathecal agents; format: in vivo, mouse; conditions: intrathecal coadministration of BIBO 3304 10.0 µg with [Leu^31, Pro^34]-NPY 10.0 µg; n = 4 to 6 mice/group
[4] = tested on: inhibitory DREADD hM4DGi in spinal Y1-INs; assay: chemogenetic inhibition of Y1-INs: mechanical withdrawal threshold; format: in vivo, mouse; conditions: CNO 3 mg/kg i.p., n = 7 mice/group
In short: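 Adult Npy1rCre mice received intraspinal Cre-dependent AAV8-hSyn-DIO-hM4DGi (mCherry-tagged) into the left lumbar DH at L3–L4. CNO (3 mg/kg, i.p.) was given either before or after SNI. Calibrated von Frey filaments were applied to the lateral hindpaw to measure withdrawal thresholds. Statistics used two-way ANOVA with Holm-Sidak post hoc tests, and data are shown as means ± SEM.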

[5] = tested on: inhibitory DREADD hM4DGi in spinal Y1-INs; assay: chemogenetic inhibition of Y1-INs: cold; format: in vivo, mouse; conditions: CNO 3 mg/kg i.p., n = 7 mice/group
In short: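 Npy1rCre mice were given intraspinal AAV8-hSyn-DIO-hM4DGi into the left lumbar (L3–L4) DH, which expresses Gi-DREADD in Y1-INs. CNO 3 mg/kg i.p. was dosed pre- or post-SNI. Cold sensitivity was scored as the withdrawal response to a 10 μL acetone droplet on the lateral hindpaw. Analysis used two-way ANOVA and Holm-Sidak post hoc tests; data are means ± SEM.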

[6] = tested on: inhibitory DREADD hM4DGi in spinal Y1-INs; assay: chemogenetic inhibition of Y1-INs: light touch-evoked pERK; format: in vivo, mouse; conditions: CNO 3 mg/kg i.p., SNI mice, n = 7 mice/group
In short: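 Y1-INs in Npy1rCre mice were targeted by left lumbar (L3–L4) DH injection of AAV8-hSyn-DIO-hM4DGi. In SNI mice, CNO (3 mg/kg i.p.) was followed by light brushing of the lateral hindpaw. Ipsilateral lumbar DH sections were then immunostained for pERK and quantified in the superficial laminae. Groups were compared by unpaired two-tailed Student's t test; data are means ± SEM.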

[7] = tested on: inhibitory DREADD hM4DGi in spinal Y1-INs; assay: chemogenetic inhibition of Y1-INs: conditioned place preference; format: in vivo, mouse; conditions: CNO 3 mg/kg i.p., SNI mice, n = 10 to 11 mice/group
In short: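 SNI Npy1rCre mice carried either intraspinal (left lumbar DH) Cre-dependent hM4DGi or control mCherry virus. After conditioning with CNO (3 mg/kg i.p.) paired to one chamber, time spent in the CNO-paired chamber was recorded. Groups were compared with an unpaired two-tailed Student's t test; data are means ± SEM.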

[8] = tested on: excitatory DREADD hM3DGq in spinal Y1-INs; assay: chemogenetic activation of Y1-INs: spontaneous nocifensive behavior; format: in vivo, mouse; conditions: CNO 3 mg/kg i.p., n = 3 to 5 mice/group
In short: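 Cre-dependent AAV8-hSyn-DIO-hM3DGq-mCitrine or mCherry control virus was injected into the left lumbar dorsal horn of uninjured Npy1rCre mice. CNO (3 mg/kg, i.p.) or saline was given, then behaviour was videotaped. Scored: nocifensive acts (lifting, flapping, shaking, licking, guarding) and itch-like acts (biting, scratching), each directed to the ipsilateral or contralateral hind limb. Three-way RM ANOVA, Holm-Sidak post hoc.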

[9] = tested on: excitatory DREADD hM3DGq in spinal Y1-INs; assay: chemogenetic activation of Y1-INs: mechanical; format: in vivo, mouse; conditions: CNO 3 mg/kg, uninjured mice, n = 8 mice/group
In short: (§1)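 Npy1rCre mice were given an intraspinal injection of Cre-dependent AAV8-hSyn-DIO-hM3DGq-mCitrine into the left lumbar dorsal horn; controls received mCherry virus. Mice were uninjured. CNO 3 mg/kg was given i.p. before testing. Assays: von Frey filaments to the lateral hindpaw (mechanical); a 10 μL acetone droplet to the lateral hindpaw, scoring withdrawal (cold); 52.5 C hotplate (heat). Holm-Sidak post hoc tests.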

[10] = tested on: excitatory DREADD hM3DGq in spinal Y1-INs; assay: chemogenetic activation of Y1-INs: cold; format: in vivo, mouse; conditions: CNO 3 mg/kg, uninjured mice, n = 8 mice/group
In short: as §1

[11] = tested on: excitatory DREADD hM3DGq in spinal Y1-INs; assay: chemogenetic activation of Y1-INs: heat; format: in vivo, mouse; conditions: CNO 3 mg/kg, uninjured mice, n = 8 mice/group
In short: as §1

[12] = tested on: excitatory DREADD hM3DGq in spinal Y1-INs; assay: chemogenetic activation of Y1-INs: conditioned place aversion; format: in vivo, mouse; conditions: CNO 3 mg/kg i.p., uninjured mice, n = 10 to 11 mice/group
[13] = tested on: excitatory DREADD hM3DGq in spinal Y1-INs; assay: chemogenetic activation of Y1-INs: open field testing; format: in vivo, mouse; conditions: CNO 3 mg/kg, 60 min, n = 6 mice/group
In short: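 Uninjured Npy1rCre mice carried left lumbar dorsal-horn Cre-dependent hM3DGq or mCherry virus. Immediately after CNO (3 mg/kg, i.p.), mice were placed in a novel open field for 60 min. […] Averaged activity shown as heat maps. Student's unpaired two-tailed t test.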

DREADD = conditions: CNO 3 mg/kg; cited from earlier work
[14] = tested on: spinal cord transient firing neurons; conditions: cited from earlier work
Y1 receptors = conditions: intrathecal; rodent models of chronic pain; cited from earlier work

NC(=O)NCc1ccc(CNC(=O)[C@@H](CCCN=C(N)N)NC(=O)C(c2ccccc2)c2ccccc2)cc1 [BIBO 3304]
effect on Y1 agonist-induced mechanical anti-allodynia [1]: abolishes | effect on Y1 agonist-induced cold anti-allodynia [2]: abolishes | effect on Y1 agonist-induced reduction of light touch-evoked pERK [3]: this effect is abolished with coadministration of the Y1 antagonist

C[N+]1([O-])CCN(C2=Nc3cc(Cl)ccc3Nc3ccccc32)CC1 [CNO, clozapine N-oxide]
SNI-induced mechanical hypersensitivity ([4]; post-SNI): abolished both mechanical and cold hypersensitivity | mechanical withdrawal thresholds before SNI ([4]; pre-SNI): does not alter mechanical or cold withdrawal thresholds before SNI | SNI-induced cold hypersensitivity ([5]; post-SNI): abolished both mechanical and cold hypersensitivity | cold withdrawal thresholds before SNI ([5]; pre-SNI): does not alter mechanical or cold withdrawal thresholds before SNI | light touch-evoked pERK in the superficial DH [6]: reduced light-touch evoked pERK in the superficial DH | conditioned place preference (time in CNO-paired chamber) ([7]; control virus (mCherry)): but not control virus (mCherry) spent more time in the CNO-paired chamber | conditioned place preference (time in CNO-paired chamber) ([7]; hM4DGi): spent more time in the CNO-paired chamber | spontaneous nocifensive behaviors ([8]; control (mCherry) virus): but not control (mCherry) virus | itch-like (biting or scratching) behaviors ([8]; hM3DGq, uninjured mice): but not itch-like (biting or scratching) behaviors | spontaneous nocifensive behaviors, contralateral hind limb ([8]; hM3DGq, uninjured mice): but not contralateral, hind limb | mechanical (vF) hypersensitivity [9]: hypersensitivity | cold (acetone droplet withdrawal) hypersensitivity [10]: hypersensitivity | heat (52.5 C hotplate) hypersensitivity [11]: hypersensitivity | conditioned place aversion [12]: produced a robust CPA | grooming-like behaviors (stereotypic episode activity count) [13]: increased grooming-like (stereotypic episode activity count) behaviors | movement in open field [13]: continuous movement | rest in open field [13]: lack of rest | time to alter DREADD-dependent neuronal activity (DREADD): ≤ 15 min

NCC1(CC(=O)O)CCCCC1 [gabapentin]
frequency and amplitude of sEPSCs [14]: reducing both the frequency and amplitude of sEPSCs

neuropeptide Y [NPY]
behavioral and spinal molecular signs of hyperalgesia (Y1 receptors): reduces the behavioral and spinal molecular signs of hyperalgesia
